# Measured values from PMC4701204 (Chemistry & biology, 2015).
# Entries after “also recorded” stand apart in the source; their conditions may differ.
# T1: RAD52 1-209 undecamer ring (Homo sapiens, UniProt P43351)
# T1 sequence (P43351 1-209): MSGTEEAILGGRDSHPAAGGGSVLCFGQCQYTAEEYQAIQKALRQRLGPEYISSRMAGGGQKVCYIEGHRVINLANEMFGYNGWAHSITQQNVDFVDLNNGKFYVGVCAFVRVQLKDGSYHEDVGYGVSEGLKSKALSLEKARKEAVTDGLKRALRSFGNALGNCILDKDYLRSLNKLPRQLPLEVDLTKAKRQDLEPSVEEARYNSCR
# T2: RAD52 WT (Homo sapiens, UniProt P43351)
# T2 sequence (P43351 1-418): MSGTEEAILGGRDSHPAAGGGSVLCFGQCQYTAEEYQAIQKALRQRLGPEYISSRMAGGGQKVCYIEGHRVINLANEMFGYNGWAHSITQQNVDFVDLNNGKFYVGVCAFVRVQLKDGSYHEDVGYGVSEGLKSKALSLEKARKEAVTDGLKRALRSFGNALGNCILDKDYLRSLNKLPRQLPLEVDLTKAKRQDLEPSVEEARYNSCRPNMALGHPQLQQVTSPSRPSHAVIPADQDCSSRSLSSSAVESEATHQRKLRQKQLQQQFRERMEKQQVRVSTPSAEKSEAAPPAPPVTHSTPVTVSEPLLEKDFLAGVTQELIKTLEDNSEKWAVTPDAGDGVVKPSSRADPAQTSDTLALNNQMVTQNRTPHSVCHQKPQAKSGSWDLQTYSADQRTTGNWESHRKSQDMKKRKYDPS
# Assays:
# [1] = target: T1, RAD52 1-209 undecamer ring; assay: Light scattering of RAD52 1-209; type: biochemical
# Summary of the method: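 RAD52 1-209 (purified by a published method) incubated with or without test compound in 1 M or 0.15 M NaCl. Species sizes measured by light scattering. Buffer-only and compound-only controls included.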
# RAD51 = RAD51 (Homo sapiens, UniProt Q06609); assay: Fluorescence polarization; type: binding; conditions: in vitro, FP, 280 nM RAD51, 1 mM ATP
# Chain of RAD51 (Q06609 whole entry, species assumed): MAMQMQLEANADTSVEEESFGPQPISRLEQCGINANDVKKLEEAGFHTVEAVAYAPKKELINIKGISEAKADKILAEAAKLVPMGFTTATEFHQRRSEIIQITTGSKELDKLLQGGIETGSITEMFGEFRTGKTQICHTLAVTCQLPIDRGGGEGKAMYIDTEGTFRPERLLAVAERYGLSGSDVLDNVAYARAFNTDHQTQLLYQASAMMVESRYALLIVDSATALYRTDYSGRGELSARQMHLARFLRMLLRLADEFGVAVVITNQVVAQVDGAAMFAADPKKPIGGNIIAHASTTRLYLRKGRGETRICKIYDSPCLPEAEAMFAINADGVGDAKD
# Summary of the method: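 Human RAD51 (280 nM) with 1 mM ATP, 10 nM FAM-labelled ssDNA and varied test compound in pH 7.5 Tris buffer (25 mM NaCl, 0.5 mM MgCl2, 1 mM DTT, 0.01% NP-40, 0.1 mg/mL BSA). Incubated 30 min at room temp, then fluorescence polarization read. Inhibition of ssDNA binding taken from FP.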
# HEK293T cells = assay: eGFP-RAD52 foci formation after ionizing radiation; type: cell-based
# Summary of the method: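 HEK293T cells expressing eGFP-RAD52 treated with test compound at several concentrations and exposed to ionizing radiation. DAPI-counterstained nuclei imaged, and the percent of cells with ≥ 5 eGFP-RAD52 foci scored. Values are average ± s.e.m. of 3 independent experiments; two-tailed Student's t-test.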
# [2] = tested on: BCR-ABL transformed murine hematopoietic 32Dcl3 cells expressing eGFP-RAD52; assay: eGFP-RAD52 foci formation after cisplatin; type: cell-based; conditions: cisplatin treated 32Dcl3 BCR-ABL cells
# Summary of the method: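 Cells expressing eGFP-RAD52 pre-incubated with DMSO or test compound at several concentrations, then treated with cisplatin. Fraction of cells with eGFP-RAD52 foci scored by fluorescence microscopy. Values are mean ± s.e.m. of triplicates; two-tailed Student's t-test.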
# ssDNA = assay: Interaction of small molecule with ssDNA; type: binding; conditions: Supplementary Fig. 1
# AML patient cells = assay: Clonogenic survival; type: cell-based
# Summary of the method: (§1)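 Colony-forming survival of BRCA-deficient and BRCA-proficient leukemia patient cells after test compound or olaparib. Each data point pools cells from 3 different patients. Mean ± s.e.m. of 3 independent experiments.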
# [3] = tested on: HCC1937 cells (BRCA1 deficient); assay: Cell viability; type: cell-based; conditions: 5 μM 6-OH-dopa
# Summary of the method: (§2)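 Each BRCA-deficient line tested alongside its BRCA-proficient counterpart after single-concentration test compound (olaparib or siRNA in some panels). Relative viability reported as mean ± s.e.m. of triplicates, with two-tailed Student's t-test.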
# [4] = target: T1, RAD52 1-209 undecamer ring; assay: Native gel electrophoresis of RAD52 1-209 composition; type: biochemical
# RAD52 = RAD52 (Homo sapiens, UniProt P43351); assay: EMSA with excess ssDNA substrate; type: binding; conditions: 25 μM
# Summary of the method: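 RAD52 binding to an excess of Cy3-labelled ssDNA substrate in the presence of 25 μM test compound. Complexes resolved by EMSA on a non-denaturing gel.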
# [5] = target: RAD52 1-209 (ssDNA binding domain) (Homo sapiens, UniProt P43351); assay: Fluorescence polarization
# RAD52 WT = target: T2, RAD52 WT; assay: Fluorescence polarization; type: binding; conditions: for Inhibition of RAD52 ssDNA binding: in vitro, Supplementary Fig. 1
# [6] = tested on: MDA-MB-436 cells complemented with BRCA1; assay: eGFP-RAD52 foci formation after ionizing radiation; type: cell-based; conditions: MDA-MB-436 BRCA1 complemented
# Summary of the method: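 BRCA1-complemented MDA-MB-436 cells expressing eGFP-RAD52 were given test compound, then ionizing radiation, with or without IR as control. Nuclei stained with DAPI. Cells with ≥5 eGFP-RAD52 foci counted as percent of total. Mean ± s.e.m. of 3 independent experiments.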
# [7] = tested on: BRCA1 deficient CML patient cells; assay: Clonogenic survival; type: cell-based
# Summary of the method: as §1
# [8] = tested on: CAPAN-1 cells (BRCA2 defective); assay: Cell viability / proliferation; type: cell-based; conditions: 10 μM 6-OH-dopa, 20 μM olaparib
# Summary of the method: as §2
# [9] = tested on: BRCA deficient cells (VC8, HCC1937); assay: Annexin V staining; type: cell-based; conditions: BRCA deficient vs proficient cells
# RecA = RecA (Escherichia coli, UniProt P0A7G6); assay: Effect on RecA in vitro; type: biochemical; conditions: Supplementary Fig. 1
# Chain of RecA (P0A7G6 whole entry, species assumed): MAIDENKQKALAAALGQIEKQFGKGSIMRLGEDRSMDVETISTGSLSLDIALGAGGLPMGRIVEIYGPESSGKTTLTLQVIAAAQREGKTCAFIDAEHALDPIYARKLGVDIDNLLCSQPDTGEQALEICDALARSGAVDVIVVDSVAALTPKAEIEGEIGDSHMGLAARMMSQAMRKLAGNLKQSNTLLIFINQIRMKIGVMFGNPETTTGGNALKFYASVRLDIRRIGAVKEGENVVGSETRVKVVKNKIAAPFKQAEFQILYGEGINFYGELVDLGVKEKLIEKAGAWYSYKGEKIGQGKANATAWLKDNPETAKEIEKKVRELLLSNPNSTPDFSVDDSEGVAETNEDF
# SSA in U20S cells = assay: SSA GFP reporter assay; type: cell-based; conditions: 5 μM
# Summary of the method: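 U20S cells carrying an SSA reporter exposed to test compounds at 5 μM. RAD52 siRNA versus scrambled siRNA serves as pathway control, with knockdown checked by western blot. Values are mean ± s.e.m. of triplicates, some from 3 separate experiments; two-tailed Student's t-test.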
# RAD52-ssDNA complexes = RAD52-ssDNA complexes (Homo sapiens, UniProt P43351); assay: Dissociation of pre-formed RAD52-ssDNA complexes; type: binding; conditions: 30 μM, FP measured 2 min after addition
# Summary of the method: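 RAD52–ssDNA complexes pre-formed and equilibrated for 30 min before 30 μM test compound was added. FP read 2 min later against a DNA-only control, with mean ± s.d. of 3 independent experiments. Dissociation was also tested by EMSA on non-denaturing gels.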
# [10] = tested on: BRCA deficient and proficient cell lines; assay: Clonogenic survival assay; type: cell-based
# Summary of the method: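 Clonogenic survival of BRCA-deficient and BRCA-proficient cell lines treated with test compound or olaparib. Mean ± s.e.m. of 3 independent experiments.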
# [11] = tested on: VC8 cells (BRCA2 defective); assay: Cell viability / proliferation; type: cell-based, Chinese hamster; conditions: 75 μM 6-OH-dopa
# Summary of the method: as §2
# HR in U20S cells = assay: HR GFP reporter assay; type: cell-based
# MDA-MB-436 cells = assay: γH2AX foci; type: cell-based; conditions: more pronounced in BRCA deficient cells
# [12] = tested on: MDA-MB-436 cells (BRCA1 deficient and BRCA1 complemented); assay: Cell viability; type: cell-based; conditions: for Viability of BRCA1 deficient MDA-MB-436 cells: 3 day time course, 20 μM 6-OH-dopa
# Summary of the method: as §2
# NHEJ in U20S cells = assay: NHEJ GFP reporter assay; type: cell-based; conditions: 5 μM
# Summary of the method: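 NHEJ GFP reporter in U2OS cells, run with or without 5 μM test compound. Mean ± s.e.m. of two separate experiments, each in triplicate.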
# light scattering [13] = target: the molecule itself; assay: light scattering
# light scattering [14] = target: the molecule itself; assay: light scattering; remark: listed apart in the source
# native gel or EMSA = target: the molecule itself; assay: native gel or EMSA
molecule,measurement,setting,value
"NC(Cc1cc(O)c(O)cc1O)C(=O)O (racemic) [6-OH-dopa, 6-hydroxy-DL-dopa]",Size of RAD52 1-209 species produced,[1]; high salt (1 M NaCl),48.3 kDa
same,Size of RAD52 1-209 species produced,[1]; low salt (0.15 M NaCl),48.3 kDa
same,Undecamers (270 kDa) converted into dimers (48.3 kDa),[1]; low salt (0.15 M NaCl),100%
same,Effect on RAD51,RAD51,little or no effect; also recorded: no effect
same,eGFP-RAD52 foci,HEK293T cells,decreased the number of eGFP-RAD52 foci in a dose dependent manner
same,eGFP-RAD52 foci formation,[2],suppressed eGFP-RAD52 foci formation in a dose dependent manner
same,Interaction with ssDNA,ssDNA,does not interact with ssDNA
same,Colony formation by AML patient cells expressing normal levels of BRCA1/2,AML patient cells,little effects
same,Viability of HCC1937 cells,[3],selectively reduced the viability
same,Effect on RAD52 1-209 composition,[4],dissociates RAD52 complexes
same,Inhibition of RAD52 in the presence of ~100-fold excess of ssDNA substrate,RAD52,continued to inhibit RAD52
same,IC50,[5],1600 nM
same,IC50,RAD52 WT,1100 nM
same,Percent lower IC50 for RAD52 WT compared to RAD52 1-209,RAD52 WT,31%
same,eGFP-RAD52 foci,[6],inhibited eGFP-RAD52 foci
same,Survival of BRCA1 deficient CML patient cells,[7],significant reduction in the survival
same,Proliferation of CAPAN-1 cells,[8],selectively halted the proliferation
same,Apoptosis indicated by annexin V staining,[9],specifically increased apoptosis
same,Effect on RecA,RecA,very little effect
same,Effect on SSA,SSA in U20S cells,consistently inhibited SSA
same,Dissociation of pre-formed RAD52-ssDNA complexes,RAD52-ssDNA complexes,fully dissociated RAD52-ssDNA complexes
same,Clonogenic survival of BRCA deficient cell lines,[10],inhibited the survival
same,Clonogenic survival of BRCA proficient cells,[10]; at the given doses,little or no effect
same,Proliferation of VC8 cells,[11],selectively halted the proliferation
same,Effect on HR when RAD52 was suppressed,HR in U20S cells; RAD52 siRNA,had no effect on HR
same,Effect on HR,"HR in U20S cells; U20S cells, 5 μM",little or no reduction in HR
same,DNA damage indicated by γH2AX foci,MDA-MB-436 cells,substantial increase in DNA damage
same,Viability of BRCA1 deficient MDA-MB-436 cells,[12],nearly identical reduction in viability
same,Viability of BRCA1 deficient MDA-MB-436 cells when RAD52 expression was suppressed,[12]; RAD52 siRNA,lost its ability to significantly reduce the viability
same,Effect on NHEJ,NHEJ in U20S cells,only slightly inhibited NHEJ
"NC(Cc1ccccc1O)C(=O)O (racemic) [DL-o-tyrosine, reference compound]",Effect on RAD52 1-209 composition,[4],had no effect on RAD52 1-209 composition
same,Inhibition of RAD52 ssDNA binding,RAD52 WT,failed to inhibit RAD52
"N[C@H](C(=O)O)[C@H](O)c1ccc(O)c(O)c1 [L-DOPS, reference compound]",Inhibition of RAD52 ssDNA binding,RAD52 WT,failed to inhibit
same,Effect on SSA,SSA in U20S cells,failed to inhibit SSA
"O=C(c1cc(Cc2n[nH]c(=O)c3ccccc23)ccc1F)N1CCN(C(=O)C2CC2)CC1 [olaparib, reference compound]",Colony formation by AML patient cells expressing normal levels of BRCA1/2,AML patient cells,little effects
same,Viability of BRCA1 deficient MDA-MB-436 cells,[12],selectively reduced the viability
"RAD52 1-209 (RAD52 ssDNA binding domain, residues 1-209) (domain or fragment, human, UniProt P43351 1-209, looked up) MSGTEEAILGGRDSHPAAGGGSVLCFGQCQYTAEEYQAIQKALRQRLGPEYISSRMAGGGQKVCYIEGHRVINLANEMFGYNGWAHSITQQNVDFVDLNNGKFYVGVCAFVRVQLKDGSYHEDVGYGVSEGLKSKALSLEKARKEAVTDGLKRALRSFGNALGNCILDKDYLRSLNKLPRQLPLEVDLTKAKRQDLEPSVEEARYNSCR",stoichiometry N,light scattering [13],11
same,stoichiometry N,light scattering [14],2
"RAD52 WT (wild-type, full-length RAD52, Histidine-tagged) (natural protein, human, UniProt P43351 1-418, looked up) MSGTEEAILGGRDSHPAAGGGSVLCFGQCQYTAEEYQAIQKALRQRLGPEYISSRMAGGGQKVCYIEGHRVINLANEMFGYNGWAHSITQQNVDFVDLNNGKFYVGVCAFVRVQLKDGSYHEDVGYGVSEGLKSKALSLEKARKEAVTDGLKRALRSFGNALGNCILDKDYLRSLNKLPRQLPLEVDLTKAKRQDLEPSVEEARYNSCRPNMALGHPQLQQVTSPSRPSHAVIPADQDCSSRSLSSSAVESEATHQRKLRQKQLQQQFRERMEKQQVRVSTPSAEKSEAAPPAPPVTHSTPVTVSEPLLEKDFLAGVTQELIKTLEDNSEKWAVTPDAGDGVVKPSSRADPAQTSDTLALNNQMVTQNRTPHSVCHQKPQAKSGSWDLQTYSADQRTTGNWESHRKSQDMKKRKYDPS",stoichiometry N,native gel or EMSA,14
